ChEMBL document CHEMBL5724801, “EUbOPEN Chemogenomics Library - Multiplex” (2024)
“And” between values parts separate entries of the source, which are not always exact repeats. Equal values may be shown once.

System: Fibroblast
Experiment: Multiplex assay against human fibroblast
Type: toxicity, cell-based
Method in brief: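 Phenotypes for tubulin, mitochondrial mass and membrane permeability are expressed as per cents of healthy-nucleus cells. Cells were stained live at seeding with Hoechst33342, BioTracker Green Microtubule Cytoskeleton Dye, MitoTracker Red and Annexin V Alexa Fluor 680, then imaged after compound addition on a CQ1 microscope at 37°C and 5% CO2. Machine-learning gating in CellPathfinder separated Hoechst high-intensity objects from normal cells, divided normal cells by nuclear state (healthy, pyknosed, fragmented) and divided pyknosed cells into mitotic or apoptotic.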

[1] = 12 h, 1 µM, compound concentration 1 uM
[2] = 12 h, 10 µM, compound concentration 10 uM
[3] = 24 h, 1 µM, compound concentration 1 uM
[4] = 24 h, 10 µM, compound concentration 10 uM
[5] = 48 h, 1 µM, compound concentration 1 uM
[6] = 48 h, 10 µM, compound concentration 10 uM

OCCCNc1cc(-c2ccnc(Nc3cccc(Cl)c3)n2)ccn1
Population Apoptotic (%) [1]: 58% and 50%
Population Fragmented Nuclei (%) [1]: 15% and 21%
Population Healthy Nuclei (%) [1]: 66% and 53%
Population Hoechst High Intensity Objects (%) [1]: 4% and 6%
Population Membrane Permeable-Phenotype (%) [1]: 0% and 5%
Population Mitochondria Different-Phenotype (%) [1]: 9% and 13%
Population Mitotic Cells (%) [1]: 41% and 50%
Population Normal (%) [1]: 95% and 93%
Population Pyknosed Nuclei (%) [1]: 18% and 24%
Population Tubulin-Different-Phenotype (%) [1]: 52% and 47%
Total Cell Count [1]: 139 and 138
Population Apoptotic (%) [2]: 61% and 52%
Population Fragmented Nuclei (%) [2]: 38% and 65%
Population Healthy Nuclei (%) [2]: 44% and 24%
Population Hoechst High Intensity Objects (%) [2]: 10% and 6%
Population Membrane Permeable-Phenotype (%) [2]: 9% and 20%
Population Mitochondria Different-Phenotype (%) [2]: 25% and 11%
Population Mitotic Cells (%) [2]: 38% and 47%
Population Normal (%) [2]: 89% and 93%
Population Pyknosed Nuclei (%) [2]: 17% and 9%
Population Tubulin-Different-Phenotype (%) [2]: 88% and 84%
Total Cell Count [2]: 136 and 227
Population Apoptotic (%) [3]: 56% and 46%
Population Fragmented Nuclei (%) [3]: 16% and 29%
Population Healthy Nuclei (%) [3]: 65% and 48%
Population Hoechst High Intensity Objects (%) [3]: 2% and 3%
Population Membrane Permeable-Phenotype (%) [3]: 1% and 6%
Population Mitochondria Different-Phenotype (%) [3]: 20% and 10%
Population Mitotic Cells (%) [3]: 43% and 53%
Population Normal (%) [3]: 97% and 96%
Population Pyknosed Nuclei (%) [3]: 17% and 22%
Population Tubulin-Different-Phenotype (%) [3]: 60% and 55%
Total Cell Count [3]: 136 and 139
Population Apoptotic (%) [4]: 80%
Population Fragmented Nuclei (%) [4]: 36% and 63%
Population Healthy Nuclei (%) [4]: 42% and 27%
Population Hoechst High Intensity Objects (%) [4]: 11% and 6%
Population Membrane Permeable-Phenotype (%) [4]: 7% and 12%
Population Mitotic Cells (%) [4]: 20%
Population Normal (%) [4]: 88% and 93%
Population Pyknosed Nuclei (%) [4]: 20% and 9%
Population Tubulin-Different-Phenotype (%) [4]: 86% and 80%
Total Cell Count [4]: 138 and 218
Population Apoptotic (%) [5]: 46% and 37%
Population Fragmented Nuclei (%) [5]: 27% and 36%
Population Healthy Nuclei (%) [5]: 47% and 30%
Population Hoechst High Intensity Objects (%) [5]: 8% and 7%
Population Membrane Permeable-Phenotype (%) [5]: 1% and 5%
Population Mitochondria Different-Phenotype (%) [5]: 20% and 24%
Population Mitotic Cells (%) [5]: 53% and 62%
Population Normal (%) [5]: 91% and 92%
Population Pyknosed Nuclei (%) [5]: 25% and 32%
Population Tubulin-Different-Phenotype (%) [5]: 66% and 45%
Total Cell Count [5]: 136 and 132
Population Apoptotic (%) [6]: 91% and 85%
Population Fragmented Nuclei (%) [6]: 39% and 58%
Population Healthy Nuclei (%) [6]: 39% and 30%
Population Hoechst High Intensity Objects (%) [6]: 14% and 6%
Population Membrane Permeable-Phenotype (%) [6]: 15% and 20%
Population Mitochondria Different-Phenotype (%) [6]: 42% and 20%
Population Mitotic Cells (%) [6]: 8% and 14%
Population Normal (%) [6]: 85% and 93%
Population Pyknosed Nuclei (%) [6]: 21% and 11%
Population Tubulin-Different-Phenotype (%) [6]: 77% and 64%
Total Cell Count [6]: 134 and 192

CN(C)C(=O)Cn1cc(-c2ccc(-c3nnc4ccccn34)cc2)cn1
Population Apoptotic (%) [1]: 57% and 55%
Population Fragmented Nuclei (%) [1]: 18% and 20%
Population Healthy Nuclei (%) [1]: 60% and 58%
Population Hoechst High Intensity Objects (%) [1]: 5%
Population Membrane Permeable-Phenotype (%) [1]: 1% and 7%
Population Mitochondria Different-Phenotype (%) [1]: 3% and 7%
Population Mitotic Cells (%) [1]: 42% and 44%
Population Normal (%) [1]: 94%
Population Pyknosed Nuclei (%) [1]: 21% and 20%
Population Tubulin-Different-Phenotype (%) [1]: 22% and 42%
Total Cell Count [1]: 139 and 152
Population Apoptotic (%) [2]: 52% and 39%
Population Healthy Nuclei (%) [2]: 63% and 38%
Population Hoechst High Intensity Objects (%) [2]: 3% and 8%
Population Membrane Permeable-Phenotype (%) [2]: 0% and 15%
Population Mitochondria Different-Phenotype (%) [2]: 6% and 18%
Population Mitotic Cells (%) [2]: 47% and 60%
Population Normal (%) [2]: 96% and 91%
Population Pyknosed Nuclei (%) [2]: 28% and 29%
Population Tubulin-Different-Phenotype (%) [2]: 31% and 70%
Total Cell Count [2]: 140 and 123
Population Apoptotic (%) [3]: 56% and 54%
Population Fragmented Nuclei (%) [3]: 23%
Population Healthy Nuclei (%) [3]: 60%
Population Hoechst High Intensity Objects (%) [3]: 0% and 4%
Population Membrane Permeable-Phenotype (%) [3]: 2% and 4%
Population Mitochondria Different-Phenotype (%) [3]: 1% and 3%
Population Mitotic Cells (%) [3]: 43% and 45%
Population Normal (%) [3]: 99% and 95%
Population Pyknosed Nuclei (%) [3]: 16%
Population Tubulin-Different-Phenotype (%) [3]: 25% and 41%
Total Cell Count [3]: 144 and 142
Population Apoptotic (%) [4]: 65% and 26%
Population Healthy Nuclei (%) [4]: 65% and 40%
Population Hoechst High Intensity Objects (%) [4]: 5% and 9%
Population Membrane Permeable-Phenotype (%) [4]: 2% and 10%
Population Mitochondria Different-Phenotype (%) [4]: 5% and 6%
Population Mitotic Cells (%) [4]: 34% and 73%
Population Normal (%) [4]: 94% and 90%
Population Pyknosed Nuclei (%) [4]: 24% and 22%
Population Tubulin-Different-Phenotype (%) [4]: 25% and 71%
Total Cell Count [4]: 140 and 126
Population Apoptotic (%) [5]: 58% and 42%
Population Fragmented Nuclei (%) [5]: 22% and 28%
Population Healthy Nuclei (%) [5]: 61% and 52%
Population Hoechst High Intensity Objects (%) [5]: 1% and 5%
Population Membrane Permeable-Phenotype (%) [5]: 4% and 6%
Population Mitochondria Different-Phenotype (%) [5]: 4% and 2%
Population Mitotic Cells (%) [5]: 41% and 57%
Population Normal (%) [5]: 98% and 94%
Population Pyknosed Nuclei (%) [5]: 16% and 18%
Population Tubulin-Different-Phenotype (%) [5]: 29% and 46%
Total Cell Count [5]: 151 and 147
Population Apoptotic (%) [6]: 52% and 60%
Population Fragmented Nuclei (%) [6]: 16% and 44%
Population Healthy Nuclei (%) [6]: 66% and 47%
Population Hoechst High Intensity Objects (%) [6]: 2% and 3%
Population Membrane Permeable-Phenotype (%) [6]: 0% and 18%
Population Mitochondria Different-Phenotype (%) [6]: 2% and 8%
Population Mitotic Cells (%) [6]: 47% and 40%
Population Normal (%) [6]: 97% and 96%
Population Pyknosed Nuclei (%) [6]: 17% and 7%
Population Tubulin-Different-Phenotype (%) [6]: 38% and 73%
Total Cell Count [6]: 137 and 131

COc1ccccc1N1CCN(CCCCNC(=O)c2ccc3ccccc3c2)CC1.Cl
Population Apoptotic (%) [1]: 52% and 40%
Population Fragmented Nuclei (%) [1]: 19% and 20%
Population Healthy Nuclei (%) [1]: 68% and 63%
Population Mitotic Cells (%) [1]: 47% and 59%
Population Normal (%) [1]: 95% and 96%
Population Tubulin-Different-Phenotype (%) [1]: 35% and 42%
Total Cell Count [1]: 194 and 148
Population Apoptotic (%) [2]: 58% and 39%
Population Fragmented Nuclei (%) [2]: 32% and 40%
Population Healthy Nuclei (%) [2]: 52% and 34%
Population Mitotic Cells (%) [2]: 41% and 60%
Population Normal (%) [2]: 96% and 89%
Population Tubulin-Different-Phenotype (%) [2]: 79% and 90%
Total Cell Count [2]: 194 and 144
Population Apoptotic (%) [3]: 39% and 60%
Population Fragmented Nuclei (%) [3]: 14% and 26%
Population Healthy Nuclei (%) [3]: 73% and 60%
Population Mitotic Cells (%) [3]: 60% and 40%
Population Normal (%) [3]: 98% and 96%
Population Tubulin-Different-Phenotype (%) [3]: 31% and 40%
Total Cell Count [3]: 193 and 156
Population Apoptotic (%) [4]: 66% and 69%
Population Fragmented Nuclei (%) [4]: 32% and 41%
Population Healthy Nuclei (%) [4]: 56% and 41%
Population Mitotic Cells (%) [4]: 33% and 30%
Population Normal (%) [4]: 95% and 91%
Population Tubulin-Different-Phenotype (%) [4]: 85% and 81%
Total Cell Count [4]: 206 and 154
Population Apoptotic (%) [5]: 42% and 29%
Population Fragmented Nuclei (%) [5]: 21% and 34%
Population Healthy Nuclei (%) [5]: 70% and 54%
Population Mitotic Cells (%) [5]: 57% and 70%
Population Normal (%) [5]: 96% and 95%
Population Tubulin-Different-Phenotype (%) [5]: 38% and 39%
Total Cell Count [5]: 199 and 167
Population Apoptotic (%) [6]: 73% and 75%
Population Fragmented Nuclei (%) [6]: 33% and 38%
Population Healthy Nuclei (%) [6]: 57% and 56%
Population Mitotic Cells (%) [6]: 26% and 25%
Population Tubulin-Different-Phenotype (%) [6]: 89% and 82%
Total Cell Count [6]: 224 and 168
